Data: ChEMBL document CHEMBL4725426, “Targeted Detection of Cyclooxygenase-1 in Ovarian Cancer” (ACS Med Chem Lett, 2020)
Calls of active or inactive are those of the source. No cut-off for these calls is given here.

Key:
[1] = target: T1, Prostaglandin G/H synthase 1 (Ovis aries, UniProt P05979); assay: Inhibition of ovine COX-1 assessed as [14C] arachidonic acid remaining using [14C] arachidonic acid as substrate preincubated for 20 mins followed by substrate addition measured after 30 sec by thin layer chromatography assay
T1 sequence (P05979 whole entry): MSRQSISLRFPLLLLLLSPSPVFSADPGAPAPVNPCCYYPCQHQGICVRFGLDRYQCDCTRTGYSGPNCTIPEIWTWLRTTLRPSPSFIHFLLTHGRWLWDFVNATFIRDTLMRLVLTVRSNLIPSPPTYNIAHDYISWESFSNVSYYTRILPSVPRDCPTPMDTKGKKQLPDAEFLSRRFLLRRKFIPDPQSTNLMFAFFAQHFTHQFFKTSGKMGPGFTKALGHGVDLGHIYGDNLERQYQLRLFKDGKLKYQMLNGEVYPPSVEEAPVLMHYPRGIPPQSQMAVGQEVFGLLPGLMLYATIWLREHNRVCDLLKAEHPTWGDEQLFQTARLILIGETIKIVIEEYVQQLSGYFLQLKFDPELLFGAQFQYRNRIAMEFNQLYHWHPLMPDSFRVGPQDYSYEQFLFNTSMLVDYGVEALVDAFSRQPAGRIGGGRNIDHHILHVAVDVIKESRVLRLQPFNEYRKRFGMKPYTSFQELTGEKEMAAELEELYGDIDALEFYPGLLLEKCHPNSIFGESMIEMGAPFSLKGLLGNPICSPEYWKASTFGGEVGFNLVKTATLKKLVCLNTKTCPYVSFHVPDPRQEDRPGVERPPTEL
Procedure, shortened: (§1)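 Purified ovine COX-1 or murine COX-2 preincubated 20 min with vehicle or compound at various concentrations. [1-¹⁴C]arachidonic acid was then added and the reaction run a further 30 s. Conversion read by thin layer chromatography. IC50 derived.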

[2] = target: T2, Prostaglandin G/H synthase 1 (Homo sapiens, UniProt P23219); assay: Inhibition of COX-1 in human OVCAR3 cells assessed as [14C] arachidonic acid remaining using [14C] arachidonic acid as substrate preincubated for 30 mins followed by substrate addition measured after 30 mins; assay type: cell-based, OVCAR-3
T2 sequence (P23219 whole entry): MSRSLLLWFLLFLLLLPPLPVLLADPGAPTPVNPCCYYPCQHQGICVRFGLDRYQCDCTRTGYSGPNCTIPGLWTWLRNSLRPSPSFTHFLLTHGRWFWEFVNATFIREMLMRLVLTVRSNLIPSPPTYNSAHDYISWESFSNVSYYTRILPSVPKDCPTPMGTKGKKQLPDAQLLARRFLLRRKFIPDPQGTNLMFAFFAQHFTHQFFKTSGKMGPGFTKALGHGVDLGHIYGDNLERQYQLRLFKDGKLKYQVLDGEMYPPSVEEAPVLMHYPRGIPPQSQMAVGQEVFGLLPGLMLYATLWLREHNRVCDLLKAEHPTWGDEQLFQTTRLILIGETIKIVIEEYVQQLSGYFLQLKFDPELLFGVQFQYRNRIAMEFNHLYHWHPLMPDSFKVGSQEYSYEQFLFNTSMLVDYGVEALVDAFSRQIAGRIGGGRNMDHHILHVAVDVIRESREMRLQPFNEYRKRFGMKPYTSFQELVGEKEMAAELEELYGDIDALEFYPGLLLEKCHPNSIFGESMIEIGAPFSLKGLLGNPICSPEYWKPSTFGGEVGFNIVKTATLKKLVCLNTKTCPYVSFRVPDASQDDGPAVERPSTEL
Procedure, shortened: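 Intact OVCAR-3 cells treated 30 min with vehicle or compound across several concentrations, then given [1-¹⁴C]arachidonic acid for another 30 min. Medium aliquots were quenched, extracted, run on TLC and scanned for substrate remaining. IC50 taken from the concentration series.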

[3] = Drug uptake in kidney of NU-Fox1nu nude mouse xenografted with COX-1 expressing human OVCAR3 cells at 1 mg/kg, ip by IVIS spectrum ex vivo fluorescence imaging analysis; assay type: ADME, organism-based
Procedure, shortened: (§2)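 OVCAR-3 xenograft-bearing female nude mice (tumors 750–1000 mm³) were dosed with probe at 1 mg/kg i.p. in DMSO. After in vivo imaging, tumor, muscle, kidney and liver were collected and imaged ex vivo.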

[4] = Drug uptake in leg muscle of NU-Fox1nu nude mouse xenografted with COX-1 expressing human OVCAR3 cells at 1 mg/kg, ip by IVIS spectrum ex vivo fluorescence imaging analysis; assay type: ADME, organism-based; procedure, shortened: as §2
[5] = target: T2, Prostaglandin G/H synthase 1; assay: Binding affinity to COX-1 in human OVCAR3 cells assessed as protein labeling pretreated with indomethacin for 30 mins followed by compound treatment for 30 mins and subsequent compound washout followed by cultured in serum media measured after 45 mins by fluorescence microscope based optical imaging analysis; assay type: cell-based; conditions: OVCAR-3
Procedure, shortened: (§3)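 OVCAR-3 cells pretreated 30 min with vehicle or indomethacin, then exposed to probe 30 min, washed briefly and cultured 45 min in serum-containing medium. Intracellular fluorescence then imaged under a fluorescence microscope.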

[6] = target: T3, Prostaglandin G/H synthase 2 (Mus musculus, UniProt Q05769); assay: Inhibition of murine COX-2 assessed as [14C] arachidonic acid remaining using [14C] arachidonic acid as substrate preincubated for 20 mins followed by substrate addition measured after 30 sec by thin layer chromatography assay; procedure, shortened: as §1
T3 sequence (Q05769 whole entry): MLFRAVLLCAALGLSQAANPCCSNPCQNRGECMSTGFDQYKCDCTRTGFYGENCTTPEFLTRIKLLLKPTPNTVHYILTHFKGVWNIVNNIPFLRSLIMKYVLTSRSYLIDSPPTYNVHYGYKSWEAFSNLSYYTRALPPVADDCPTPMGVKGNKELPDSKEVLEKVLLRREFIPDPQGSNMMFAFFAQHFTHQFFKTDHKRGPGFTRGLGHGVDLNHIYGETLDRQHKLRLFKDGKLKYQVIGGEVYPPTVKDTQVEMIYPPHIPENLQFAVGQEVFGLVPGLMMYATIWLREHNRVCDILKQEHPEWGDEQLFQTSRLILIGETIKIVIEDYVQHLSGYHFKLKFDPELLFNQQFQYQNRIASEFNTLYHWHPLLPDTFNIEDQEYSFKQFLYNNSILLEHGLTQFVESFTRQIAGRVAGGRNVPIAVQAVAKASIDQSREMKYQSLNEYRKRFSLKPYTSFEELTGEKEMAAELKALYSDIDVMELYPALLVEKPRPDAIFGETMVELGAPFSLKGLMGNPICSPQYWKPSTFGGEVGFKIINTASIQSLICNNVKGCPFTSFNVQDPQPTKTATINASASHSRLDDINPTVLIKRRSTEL

[7] = Drug uptake in NU-Fox1nu nude mouse xenografted with COX-1 expressing human OVCAR3 cells at 1 mg/kg, ip and measured before 2 hrs post-drug administration by IVIS spectrum in vivo fluorescence imaging analysis; assay type: ADME, organism-based
Procedure, shortened: (§4)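 Female athymic nude mice carried subcutaneous OVCAR-3 xenografts on the left hind flank, grown to about 750–1000 mm³. Probe given i.p. at 1 mg/kg in DMSO. Mice lightly anesthetized and imaged on an IVIS system at 15 min, 30 min, 1, 2, 3 and 4 h post-injection.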

[8] = Drug uptake in NU-Fox1nu nude mouse xenografted with COX-1 expressing human OVCAR3 cells at 1 mg/kg, ip and measured after 3 to 4 hrs post-drug administration by IVIS spectrum in vivo fluorescence imaging analysis; assay type: ADME, organism-based; conditions: time 3-4 hrs; procedure, shortened: as §4
[9] = Drug uptake in NU-Fox1nu nude mouse allografted with mouse ID8-NGL cells at 2 mg/kg, ip measured after 3 to 4 hrs post-drug administration by IVIS spectrum in vivo fluorescence imaging analysis; assay type: ADME, organism-based; conditions: time 3-4 hrs
Procedure, shortened: (§5)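 Female athymic nude mice bearing ID8-NGL flank allografts (left hind flank, grown to 750–1000 mm³; n = 6). Probe given i.p. at 2 mg/kg in DMSO. Imaged under light anesthesia on an IVIS system 3 to 4 h post-injection.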

[10] = Drug uptake in tumor of NU-Fox1nu nude mouse allografted with mouse ID8-NGL cells at 2 mg/kg, ip treated with 10 mg/kg indomethacin 1hr prior to compound treatment followed by compound administration measured after 3 to 4 hrs post-drug administration by IVIS spectrum fluorescence imaging analysis; assay type: ADME, organism-based, Neoplasm; conditions: in vivo, time 3-4 hrs
Procedure, shortened: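 ID8-NGL flank allografts (750–1000 mm³) in nude mice. Indomethacin 10 mg/kg i.p. in DMSO given 1 h before probe (2 mg/kg i.p. in DMSO). Tumors imaged 3 to 4 h after probe; region-of-interest light emission read at 3.5 h in relative fluorescence units.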

[11] = Drug uptake in tumor of NU-Fox1nu nude mouse allografted with mouse ID8-NGL cells at 2 mg/kg, ip measured after 3 to 4 hrs post-drug administration by IVIS spectrum in vivo fluorescence imaging analysis relative to control; assay type: ADME, organism-based, Neoplasm; conditions: time 3-4 hrs; procedure, shortened: as §5
[12] = target: T2, Prostaglandin G/H synthase 1; assay: Binding affinity to COX-1 in human OVCAR3 cells assessed as protein labeling treated for 30 mins and subsequent compound washout followed by cultured in serum media measured after 45 mins by fluorescence microscope based optical imaging analysis; assay type: cell-based; conditions: OVCAR-3; procedure, shortened: as §3
[13] = Drug uptake in tumor of NU-Fox1nu nude mouse xenografted with COX-1 expressing human OVCAR3 cells at 1 mg/kg, ip by IVIS spectrum ex vivo fluorescence imaging analysis; assay type: ADME, organism-based, Neoplasm; procedure, shortened: as §2
[14] = Drug uptake in liver of NU-Fox1nu nude mouse xenografted with COX-1 expressing human OVCAR3 cells at 1 mg/kg, ip by IVIS spectrum ex vivo fluorescence imaging analysis; assay type: ADME, organism-based; procedure, shortened: as §2

IC50 [1]: 94 nM
IC50 [2]: 44 nM
Drug uptake [3]: Active
Drug uptake [4]: Active
Activity [5]: inactive
IC50 [6]: > 1000 nM
Drug uptake [7]: Not Active
Drug uptake [8]: Active
Drug uptake [9]: Active
Drug uptake [10]: Not Active
fold change (FC) [11]: 8
Activity [12]: Active
Drug uptake [13]: Active
Drug uptake [14]: Active
Compound: COc1ccc(-n2nc(CCC(=O)NCCCCNC(=O)c3ccc(C4=c5cc6c7c(c5Oc5c4cc4c8c5CCCN8CCC4)CCC[N+]=7CCC6)c(C(=O)[O-])c3)cc2-c2ccc(C)cc2)cc1
